# MC4R barr agon: agonists of human melanocortin 4 receptor (MC4R) beta-arrestin. P32245. U2OS MC4R beta-arrestin complementation, luminescence; percent of melanotan II response, DMSO zero. activation, % at 8.9 µM. hit rate 0.98% among 360,000. AID 540308;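 active = activation above a per-plate cutoff, the mean activation of sample wells on that plate plus 3 SD, cut at about 8% in these data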
# Target sequence (P32245 whole entry, looked up): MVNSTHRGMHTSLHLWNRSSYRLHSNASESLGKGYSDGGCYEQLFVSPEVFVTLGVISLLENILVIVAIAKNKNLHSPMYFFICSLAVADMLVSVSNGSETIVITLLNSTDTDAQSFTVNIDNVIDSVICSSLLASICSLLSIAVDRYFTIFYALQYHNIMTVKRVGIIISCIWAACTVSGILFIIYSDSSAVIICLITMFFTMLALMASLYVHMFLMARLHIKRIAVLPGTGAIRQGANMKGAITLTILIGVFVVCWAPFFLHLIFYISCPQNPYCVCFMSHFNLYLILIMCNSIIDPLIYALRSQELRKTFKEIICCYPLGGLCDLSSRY
# ATG4B inhibitor: blocks human ATG4B protease cleavage of LC3 substrate; Q9Y4P1; ATG4B cleavage of LC3-PLA2, NBD-HPC fluorescence, 1 h; inhibition, % at 8.33 µM; hit rate 0.51% among 340,000; in the data active = inhibition above about 40%
# MC4R antagonist: antagonists of human melanocortin 4 receptor (MC4R) | inhibition, % at 6.5 µM | hit rate 0.48% among 360,000 | MC4R-expressing cells, MTII-stimulated cAMP, LANCE TR-FRET;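 active = inhibition above its plate's cutoff, the mean of tested wells on that plate plus 3 SD, cut at about 29% in these data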;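 also: 0% = Melanotan II alone and 100% = Melanotan II plus saturating MCL0020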
#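 Test system: U2OS cells stably expressing human melanocortin 4 receptor (MC4R); also added: Melanotan II challenge; compound: 6.5 µM single dose; timing: 30-min compound preincubation, 1-h Melanotan II challenge, 1-h detection, room temperature; signal: Eu-cAMP/anti-cAMP TR-FRET, emission 671 nm; repeats: one well per compound, no replicates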
# MPTP block: blocks calcium-induced mitochondrial swelling; isolated mouse mitochondria, Ca2+ swelling absorbance, 30 min; inhibition, % at 10 µM; hit rate 1.4% among 360,000; AID 602449;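 active = inhibition of 50% or more, scaled per plate between neutral and stimulator controls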;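 also: 0% = DMSO wells given calcium and 100% = 1 mM EGTA wells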
# SMARCA2 activ: increases SMARCA2 function in MMTV reporter cells | MG213 cells, MMTV-luciferase reporter, dexamethasone, overnight | activation, % at 9.1 µM | hit rate 1% among 370,000 | AID 652017; in the data active = activation above about 7.8%;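 also: 0% = vehicle wells and 100% = reference activator wells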
# SMARCA2 conf: SMARCA2 activation, confirmation screen. AID 652260. activation, % at 9.1 µM. MG213 cells, MMTV-luciferase with dexamethasone, luminescence, overnight; MG213 cells expressing E1A, Rb sequestered; DMSO wells 0%, reference activator 100%. hit rate 30% among 3,500. shares compounds with SMARCA2 activ;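 active = activation above its plate's cutoff, the mean activation of tested wells plus 3 SD, cut at about 7.9% in these data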
# VP16 Luc act: activates GAL4-VP16 luciferase, flagging SMARCA2 activator hits; shares compounds with SMARCA2 activ; HEK293 GAL4-VP16 pG5luc reporter, luciferase luminescence; scaled: DMSO wells 0%, SAHA wells 100%; AID 686939; hit rate 41% among 3,500; activation, % at 9.1 µM;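 active = activation above the solvent-only control well mean plus 3 SD, averaged across control plates, cut at about 5.2% in these data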
# * = called active by the depositor; · = no result shown. Sampled rows, rich in hits. Any-hit rate of the full collection: about 4.1%.
SMILES,MC4R barr agon,ATG4B inhibitor,MC4R antagonist,MPTP block,SMARCA2 activ,SMARCA2 conf,VP16 Luc act
CCOc1ccc(C=Nn2c(-c3cccc(OC(C)C)c3)n[nH]c2=S)cc1,·,·,·,·,-3.3,·,·
COc1ccc(Cc2nnc(NC(=O)c3ccccc3[N+](=O)[O-])s2)cc1,1.7,4.9,-3.8,-1.4,8.4*,2.2,0.4
CN(C)C(CNC(C(=O)Nc1ccc([N+](=O)[O-])cc1Br)c1ccccc1)c1ccccc1 (stereo unspecified),-0.1,-3.8,1.3,5.8,-1.3,·,·
Cc1ccc(C)c(NC(=S)c2ccc3ccccc3n2)c1,3.4,9.8,22.9,0.0,8.5*,6.6,10.2*
N#C/C(=N\Nc1ccc(F)cc1)C(=N)N1CCCCCC1,-2.2,5.2,8.4,-1.0,12.0*,14.8*,19.2*
c1ccc2nc3c(nc2c1)c1ccccc1n3CCN1CCOCC1,-0.1,-1.0,16.7,-0.5,11.0*,7.9*,4.2
Cc1nc(=O)c(-c2ccccc2)c(C)n1-c1ccc(O)cc1,-1.9,-2.0,-1.0,-2.0,1.3,·,·
CN1C(=O)C[C@@](C#N)(C(=O)NCC(F)(F)F)[C@H]1c1ccccc1,·,·,·,·,2.7,·,·
CN(C(=O)c1cn(C)c2ccccc12)c1ccc(Oc2cccnc2)cc1,·,·,·,·,-4.8,·,·
CCC1CSC(=Nc2ccc(C)cc2)N1C(=O)CN1C(=O)NC2(CCCC2)C1=O (stereo unspecified),-0.9,-0.8,10.4,0.2,9.7*,11.2*,8.2*
Cc1c(/C=N\NC(=O)C2(C)CC2(Cl)Cl)cnn1C (stereo unspecified),-1.5,4.2,-2.0,0.9,2.3,·,·
Cc1occc1C(=O)Nc1ccc(Br)cc1F,-0.1,-2.0,0.5,-0.3,10.4*,16.1*,10.0*
C=CCC(NCc1ccco1)c1ccc(OC)c(OC)c1 (stereo unspecified),0.5,-0.8,-2.5,-0.4,9.9*,-2.6,0.8
O=C(CSc1nc2ccccc2o1)NN=C/C=C/c1ccccc1,·,·,·,·,-3.7,·,·
CCc1ccc(C(=O)Nc2cccc(-c3nn[nH]n3)c2)s1,-0.6,-2.4,12.3,-0.6,9.2*,-1.3,1.6
CCOc1ccc(-c2nc(-c3cccnc3)no2)cc1,1.9,3.8,-0.3,1.5,9.3*,2.5,12.9*
CCNC(=O)C(C)Oc1ccc(Cl)cc1Cl (stereo unspecified),-0.9,2.5,9.2,-0.9,-3.2,·,·
Cc1ccc(C2CC(=O)C=C(Nc3ccc(Cl)cc3)C2)cc1 (stereo unspecified),2.9,6.5,1.2,3.7,9.9*,-6.2,1.7
COc1cccc(CNC(=O)Cn2c(-c3ccccc3)cc(C(C)=O)c2C)c1,·,·,·,·,-6.5,·,·
Cc1ccc2c(c1)C(=NC1CCCCC1)c1cc3ccccc3nc1-2,1.9,0.6,22.9,0.7,11.4*,10.8*,7.6*
COC(=O)[C@]12C[C@H](CC(=O)NCCCCc3ccccc3)C(=O)N(Cc3ccc(Cl)cc3Cl)C1=C[C@H](C(C)(C)C)O[C@@H]2C,·,·,·,·,-3.4,·,·
CC(=O)c1ccc(-c2cnc3c(NC=O)cc(-c4ccc(N5CCN(C)CC5)cc4)cn23)cc1,-1.7,·,-4.9,1.6,11.8*,16.0*,4.1
COc1ccc(N=C2c3ccccc3-c3ccc([N+](=O)[O-])cc32)cc1,0.0,-6.9,-4.4,1.7,2.8,·,·
COC(=O)[C@]12C[C@H](CC(=O)N3CCCC3)C(=O)N(Cc3ccco3)C1=C[C@H](C(C)(C)C)O[C@@H]2C,·,·,·,·,-0.1,·,·
N#CCCN(CCCN1CCOCC1)CN1C(=O)c2ccccc2C1=O,-0.9,·,10.8,-2.3,8.1*,-1.6,0.7
SMILES,MC4R barr agon,ATG4B inhibitor,MC4R antagonist,MPTP block,SMARCA2 activ,SMARCA2 conf,VP16 Luc act
Cc1ccc(CNC(=O)C2=NNC(=O)CC2)cc1,-0.4,-6.7,7.8,-0.4,12.1*,3.6,7.9*
Cc1ccc(S(=O)(=O)ON=C2CCN(S(=O)(=O)c3ccccc3)CC2)cc1,-1.0,-10.1,-1.3,-0.7,1.1,·,·
CCn1c(Cc2cccs2)nnc1SCC(=O)Nc1ccc2c(c1)OCCO2,·,·,·,·,-0.5,·,·
CCOC(=O)C1=CCN(S(=O)(=O)c2ccc(C)cc2)C1c1cccc(Cl)c1 (stereo unspecified),·,·,·,0.5,-6.0,·,·
COc1ccccc1/C=N/N1CCN(c2ccc(Cl)cc2)CC1,-1.4,-0.1,2.3,2.5,-4.0,·,·
CC[C@H](C)C(=O)O[C@H]1CCC=C2C=C[C@H](C)[C@H](CC[C@@H]3C[C@@H](O)CC(=O)O3)[C@H]21,0.9,-8.3,4.1,-1.9,11.2*,2.6,4.6
O=C(OCC(O)C(O)C(O)COC(=O)c1ccccc1)c1ccccc1 (stereo unspecified),-2.6,-9.4,26.3,2.0,-0.8,·,·
CCOC(=O)[C@]12CCC=C1N(Cc1ccccc1)C(=O)[C@H](CC(=O)NCCc1ccccc1OC)C2,·,·,·,0.3,10.4*,-2.8,-1.2
Cc1cccc(C)c1NC(=O)C1C(c2ccc3c(c2)OCO3)=Nc2ccccc2N1C(=O)c1ccccn1 (stereo unspecified),·,·,·,-1.8,8.1*,4.2,-0.1
Nc1cc2c3c(cccc3c1)C(=O)N(CCN1CCCC1)C2=O,-0.9,-0.4,-27.5,-1.6,19.9*,30.4*,3.3
Cc1ccc2nc3sc(C(=O)N4CCOCC4)c(N)c3cc2c1,-0.3,-8.9,-1.3,0.6,0.6,·,·
Cc1cc(C)cc(NC(=O)/C=C/c2ccc([N+](=O)[O-])s2)c1,5.4,4.6,-1.5,0.9,8.8*,4.0,0.4

# Screening data from PubChem.
